Test results from ChEMBL document CHEMBL1139875, “Discovery of 4-aminobutyric acid derivatives possessing anticonvulsant and antinociceptive activities: a hybrid pharmacophore approach” (2007).
Active and inactive are the calls of the source. The calls are words filed in the database; no cut-off is given here.

Key:
Rattus norvegicus [1] = test: Antihyperalgesic effects in Sprague-Dawley rat SNL model assessed as duration of paw withdrawal at 100 mg/kg, ip after 2 hrs, ip; format: functional; conditions: route intraperitoneal
Procedure, shortened: (§1)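 L5 SNL rats (n = 4), dosed 100 mg/kg i.p. (vehicle 30% v/v PEG 400 in water). Pin-prick to midplantar ipsilateral left hindpaw; withdrawal duration, mean of three responses; ≥2 s defined abnormal. Mean ± SEM; one-way ANOVA with Bonferroni versus predrug.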

Rattus norvegicus [2] = test: Effect on spontaneous pain in Sprague-Dawley rat SNL model assessed as duration of paw withdrawal at 100 mg/kg, ip after 2 hrs; format: functional; conditions: route intraperitoneal
Procedure, shortened: (§2)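 Rats underwent left L5 spinal nerve ligation (Kim and Chung) under i.p. pentobarbital (65 mg/kg). Spontaneous pain is recorded for 5 min after 10 min acclimatization, as cumulative duration the ipsilateral paw is lifted, excluding locomotor lifts. Dosing is 100 mg/kg i.p. in 30% v/v PEG 400/water, with testing at 0.5–2.5 h. Four rats, mean ± SEM versus predrug, one-way ANOVA with Bonferroni.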

Mus musculus [3] = test: Analgesic activity in Swiss Albino mouse assessed as number of acetic acid-induced writhing per 30 min after 100 mg/kg, ip; format: functional
Procedure, shortened: (§3)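 Mice in groups of six dosed i.p. at 100 mg/kg, controls receiving 30% v/v PEG 400 in water. Writhing induced by i.p. 0.1 mL of 3% v/v acetic acid 1 h after drug. Writhes (abdominal stretch with at least one hind limb extended) counted over 30 min; % inhibition calculated. Mean ± SEM, Student's t test.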

Rattus norvegicus [4] = test: Effect on spontaneous pain in Sprague-Dawley rat SNL model assessed as duration of paw withdrawal at 100 mg/kg, ip after 1 hr; format: functional; conditions: route intraperitoneal; procedure, shortened: as §2
Mus musculus [5] = test: Anticonvulsant activity in Swiss Albino mouse at 300 mg/kg, ip after 4 hrs by scPIC test; format: functional, organism-based; parameters: dose 300 mg/kg
Procedure, shortened: (§4)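 Mice (Swiss, 20-25 g) given i.p. doses of 30, 100 and 300 mg/kg under ADD program protocols, three per group, examined at 0.5 and 4 h in MES, scPTZ, scSTY or scPIC seizure tests. Value is the minimum dose protecting half or more of the mice.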

Rattus norvegicus [6] = test: Antihyperalgesic effects in Sprague-Dawley rat SNL model assessed as duration of paw withdrawal at 100 mg/kg, ip after 1 hr, ip; format: functional; conditions: route intraperitoneal; procedure, shortened: as §1
Mus musculus [7] = test: Anticonvulsant activity in Swiss Albino mouse at 300 mg/kg, ip after 0.5 hr by scPIC test; format: functional, organism-based; parameters: dose 300 mg/kg; procedure, shortened: as §4
Rattus norvegicus [8] = test: Antihyperalgesic effects in Sprague-Dawley rat SNL model assessed as duration of paw withdrawal at 100 mg/kg, ip after 0.5 hr, ip; format: functional; conditions: route intraperitoneal; procedure, shortened: as §1
Rattus norvegicus [9] = test: Antihyperalgesic effects in Sprague-Dawley rat SNL model assessed as duration of paw withdrawal at 100 mg/kg, ip after 2.5 hrs, ip; format: functional; conditions: route intraperitoneal; procedure, shortened: as §1
Mus musculus [10] = test: Anticonvulsant activity in Swiss Albino mouse at 300 mg/kg, ip after 0.5 hr by scSTY test; format: functional, organism-based; parameters: dose 300 mg/kg; procedure, shortened: as §4
Rattus norvegicus [11] = test: Antihyperalgesic effects in Sprague-Dawley rat SNL model assessed as duration of paw withdrawal at 100 mg/kg, ip after 1.5 hrs, ip; format: functional; conditions: route intraperitoneal; procedure, shortened: as §1
Mus musculus [12] = test: Analgesic activity in Swiss Albino mouse assessed as inhibition of acetic acid-induced writhing responses at 100 mg/kg, ip; format: functional; conditions: for inhibition in vivo at 100 mg/kg: route intraperitoneal; procedure, shortened: as §3
Mus musculus [13] = test: Anticonvulsant activity in Swiss Albino mouse at 300 mg/kg, ip after 4 hrs by scSTY test; format: functional, organism-based; parameters: dose 300 mg/kg; procedure, shortened: as §4
Mus musculus [14] = test: Neurotoxicity in Swiss Albino mouse at 300 mg/kg, ip after 0.5 hr by rotarod test; format: functional, organism-based; parameters: dose 300 mg/kg
Procedure, shortened: (§5)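 Swiss mice (20-25 g) are trained on an accelerating rotorod (10 rpm, 3.2 cm rod), then injected i.p. at 30, 100 or 300 mg/kg, with three per group. Neurotoxicity means failure to keep equilibrium for at least 1 min in each of three trials, checked at 0.5 and 4 h. The value reported is the minimum dose affecting half or more of the mice.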

Rattus norvegicus [15] = test: Effect on spontaneous pain in Sprague-Dawley rat SNL model assessed as duration of paw withdrawal at 100 mg/kg, ip after 1.5 hrs; format: functional; conditions: route intraperitoneal; procedure, shortened: as §2
Mus musculus [16] = test: Neurotoxicity in Swiss Albino mouse at 300 mg/kg, ip after 4 hrs by rotarod test; format: functional, organism-based; parameters: dose 300 mg/kg; procedure, shortened: as §5
Mus musculus [17] = test: Anticonvulsant activity in Swiss Albino mouse at 300 mg/kg, ip after 4 hrs by MES test; format: functional, organism-based; parameters: dose 300 mg/kg; procedure, shortened: as §4
Mus musculus [18] = test: Anticonvulsant activity in Swiss Albino mouse at 300 mg/kg, ip after 0.5 hr by scPTZ test; format: functional, organism-based; parameters: dose 300 mg/kg; procedure, shortened: as §4
Rattus norvegicus [19] = test: Effect on spontaneous pain in Sprague-Dawley rat SNL model assessed as duration of paw withdrawal at 100 mg/kg, ip after 0.5 hr; format: functional; conditions: route intraperitoneal; procedure, shortened: as §2
Rattus norvegicus [20] = test: Effect on spontaneous pain in Sprague-Dawley rat SNL model assessed as duration of paw withdrawal at 100 mg/kg, ip after 2.5 hrs; format: functional; conditions: route intraperitoneal; procedure, shortened: as §2
Mus musculus [21] = test: Anticonvulsant activity in Swiss Albino mouse at 300 mg/kg, ip after 0.5 hr by MES test; format: functional, organism-based; parameters: dose 300 mg/kg; procedure, shortened: as §4
Rattus norvegicus [22] = test: Antihyperalgesic effects in Sprague-Dawley rat CCI model assessed as duration of paw withdrawal at 100 mg/kg, ip after 1 hr; format: functional; conditions: route intraperitoneal
Rattus norvegicus [23] = test: Antihyperalgesic effects in Sprague-Dawley rat CCI model assessed as duration of paw withdrawal at 100 mg/kg, ip after 1.5 hrs; format: functional; conditions: route intraperitoneal
Rattus norvegicus [24] = test: Anti-dynamic allodynia effect in Sprague-Dawley rat SNL model assessed as latency to paw withdrawal 100 mg/kg, ip after 1.5 hrs; format: functional; conditions: route intraperitoneal
Procedure, shortened: (§6)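 Left L5 spinal nerve ligation rats, tested preoperatively and 9 days postoperatively, then given 100 mg/kg i.p. (vehicle 30% v/v PEG 400 in water). After 10 min acclimatization, plantar surface of affected paw stroked mildly with a cotton-bud; paw lift response recorded. n = 4; retested 0.5-2.5 h post-dose.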

Rattus norvegicus [25] = test: Antihyperalgesic effects in Sprague-Dawley rat CCI model assessed as duration of paw withdrawal at 100 mg/kg, ip after 2.5 hrs; format: functional; conditions: route intraperitoneal
Rattus norvegicus [26] = test: Anti-dynamic allodynia effect in Sprague-Dawley rat SNL model assessed as latency to paw withdrawal 100 mg/kg, ip after 0.5 hr; format: functional; conditions: route intraperitoneal; procedure, shortened: as §6
Rattus norvegicus [27] = test: Antihyperalgesic effects in Sprague-Dawley rat CCI model assessed as duration of paw withdrawal at 100 mg/kg, ip after 2 hrs; format: functional; conditions: route intraperitoneal
Rattus norvegicus [28] = test: Anti-dynamic allodynia effect in Sprague-Dawley rat SNL model assessed as latency to paw withdrawal 100 mg/kg, ip after 1 hr; format: functional; conditions: route intraperitoneal; procedure, shortened: as §6
Rattus norvegicus [29] = test: Anti-dynamic allodynia effect in Sprague-Dawley rat SNL model assessed as latency to paw withdrawal 100 mg/kg, ip after 2 hrs; format: functional; conditions: route intraperitoneal; procedure, shortened: as §6
Rattus norvegicus [30] = test: Anti-dynamic allodynia effect in Sprague-Dawley rat SNL model assessed as latency to paw withdrawal 100 mg/kg, ip after 2.5 hrs; format: functional; conditions: route intraperitoneal; procedure, shortened: as §6
Rattus norvegicus [31] = test: Antihyperalgesic effects in Sprague-Dawley rat CCI model assessed as duration of paw withdrawal at 100 mg/kg, ip after 0.5 hr; format: functional; conditions: route intraperitoneal
Rattus norvegicus [32] = test: Effect on spontaneous pain in Sprague-Dawley rat CCI model assessed as duration of paw withdrawal at 100 mg/kg, ip after 1 hr; format: functional; conditions: route intraperitoneal
Procedure, shortened: (§7)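 CCI rats (n = 4) dosed 100 mg/kg i.p. (vehicle 30% v/v PEG 400 in water). After 10 min acclimatization in a cage 5 cm above ground, cumulative time the ipsilateral paw was held off the floor over 5 min recorded, excluding locomotion lifts. Mean ± SEM; ANOVA/Bonferroni versus predrug.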

Rattus norvegicus [33] = test: Effect on spontaneous pain in Sprague-Dawley rat CCI model assessed as duration of paw withdrawal at 100 mg/kg, ip after 2 hrs; format: functional; conditions: route intraperitoneal
Procedure, shortened: (§8)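 Unilateral CCI of sciatic nerve (Bennett and Xie) in Sprague-Dawley rats under i.p. pentobarbital sodium (65 mg/kg). Spontaneous pain is scored over 5 min after 10 min acclimatization, as cumulative time the ipsilateral paw is held off the floor. Paw lifts from locomotion or repositioning are excluded. Drug is given at 100 mg/kg i.p. with 30% v/v PEG 400 vehicle. Mean ± SEM, n = 4, compared with predrug by ANOVA/Bonferroni.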

Rattus norvegicus [34] = test: Effect on spontaneous pain in Sprague-Dawley rat CCI model assessed as duration of paw withdrawal at 100 mg/kg, ip after 1.5 hrs; format: functional; conditions: route intraperitoneal; procedure, shortened: as §8
Rattus norvegicus [35] = test: Effect on spontaneous pain in Sprague-Dawley rat CCI model assessed as duration of paw withdrawal at 100 mg/kg, ip after 2.5 hrs; format: functional; conditions: route intraperitoneal; procedure, shortened: as §8
Rattus norvegicus [36] = test: Effect on spontaneous pain in Sprague-Dawley rat CCI model assessed as duration of paw withdrawal at 100 mg/kg, ip after 0.5 hr; format: functional; conditions: route intraperitoneal; procedure, shortened: as §7

Structure (SMILES) | Activity (Rattus norvegicus [1]) | Activity (Rattus norvegicus [2]) | Activity (Mus musculus [3]; route intraperitoneal) | Activity (Rattus norvegicus [4]) | Activity (Mus musculus [5]) | Activity (Rattus norvegicus [6]) | Activity (Mus musculus [7]) | Activity (Rattus norvegicus [8]) | Activity (Rattus norvegicus [9]) | Activity (Mus musculus [10]) | Activity (Rattus norvegicus [11]) | inhibition in vivo at 100 mg/kg (Mus musculus [12]) | Activity (Mus musculus [13]) | Activity (Mus musculus [14]) | Activity (Rattus norvegicus [15]) | Activity (Mus musculus [16]) | Activity (Mus musculus [17]) | Activity (Mus musculus [18]) | Activity (Rattus norvegicus [19]) | Activity (Mus musculus [21]) | further results
O=C(O)CCCNC(=O)NN=C(c1ccccc1)c1ccccc1 | 13.7 s | 10.9 s | 13.3 | 18.5 s | Active | 19.9 s | Active | 18.4 s | 15 s | Active | 18.5 s | 93% | Active | Active | 13.4 s | inactive | inactive | inactive | 15.1 s | Active | Activity (Rattus norvegicus [20]): 8.8 s
CC(=O)Oc1ccccc1C(=O)O [ASPIRIN] | – | – | 5.7 | – | inactive | – | inactive | – | – | inactive | – | 97% | inactive | inactive | – | inactive | inactive | inactive | – | inactive | –
O=C(O)CCCNC(=O)NN=C1CCCCC1 | 11.3 s | 10.6 s | 32 | 20.2 s | inactive | 19.7 s | Active | 14.7 s | 12.8 s | inactive | 15.6 s | 82% | inactive | inactive | 10.8 s | inactive | inactive | Active | 21.2 s | inactive | Activity (Rattus norvegicus [22]): 24.8 s; Activity (Rattus norvegicus [23]): 4.8 s; Activity (Rattus norvegicus [24]): 1.8 s; Activity (Rattus norvegicus [25]): 7 s; Activity (Rattus norvegicus [26]): 5.2 s; Activity (Rattus norvegicus [27]): 5.2 s; Activity (Rattus norvegicus [28]): 5.6 s; Activity (Rattus norvegicus [29]): 0.2 s; Activity (Rattus norvegicus [30]): 0.24 s; Activity (Rattus norvegicus [20]): 10.8 s; Activity (Rattus norvegicus [31]): 20.3 s
C/C(=N\NC(=O)NCCCC(=O)O)c1ccc([N+](=O)[O-])cc1 | – | – | 61 | – | inactive | – | inactive | – | – | inactive | – | 67% | inactive | inactive | – | inactive | inactive | inactive | – | inactive | –
CCC1(C)CC(=O)NC1=O (stereo unspecified) | – | – | – | – | inactive | – | inactive | – | – | inactive | – | – | inactive | inactive | – | inactive | inactive | Active | – | inactive | Activity (Mus musculus [3]): inactive; Activity (Mus musculus [12]): inactive
O=C(O)CCCNC(=O)N/N=C/c1ccc([N+](=O)[O-])cc1 | – | – | 18.7 | – | inactive | – | inactive | – | – | inactive | – | 90% | inactive | Active | – | inactive | inactive | inactive | – | inactive | Activity (Rattus norvegicus [32]): 9.2 s; Activity (Rattus norvegicus [33]): 11.3 s; Activity (Rattus norvegicus [34]): 13.6 s; Activity (Rattus norvegicus [24]): 1.5 s; Activity (Rattus norvegicus [35]): 17.2 s; Activity (Rattus norvegicus [26]): 14.5 s; Activity (Rattus norvegicus [36]): 10.2 s; Activity (Rattus norvegicus [28]): 4.3 s; Activity (Rattus norvegicus [29]): 1.8 s; Activity (Rattus norvegicus [30]): 1.34 s
